Measurements as given in ChEMBL document CHEMBL1148304, “Discovery of embelin as a cell-permeable, small-molecular weight inhibitor of XIAP through structure-based computational screening of a traditional herbal medicine three-dimensional structure database” (J Med Chem, 2004).
“And” between values parts separate entries of the source, which are not always exact repeats. Equal values may be shown once. Where a SMILES comes first, the peptide text is derived from it. The star is where a group is joined. X1 = O=C(ON1C(=O)CCC1=O)c1cccc(-c2c3ccc(=O)cc-3oc3cc(O)ccc23)c1C(=O)*

Assays:
[1] = target: T1, E3 ubiquitin-protein ligase XIAP (Homo sapiens, UniProt P98170); experiment: Dissociation constant for XIAP BIR3 protein using different binding assay
T1 sequence (P98170 whole entry): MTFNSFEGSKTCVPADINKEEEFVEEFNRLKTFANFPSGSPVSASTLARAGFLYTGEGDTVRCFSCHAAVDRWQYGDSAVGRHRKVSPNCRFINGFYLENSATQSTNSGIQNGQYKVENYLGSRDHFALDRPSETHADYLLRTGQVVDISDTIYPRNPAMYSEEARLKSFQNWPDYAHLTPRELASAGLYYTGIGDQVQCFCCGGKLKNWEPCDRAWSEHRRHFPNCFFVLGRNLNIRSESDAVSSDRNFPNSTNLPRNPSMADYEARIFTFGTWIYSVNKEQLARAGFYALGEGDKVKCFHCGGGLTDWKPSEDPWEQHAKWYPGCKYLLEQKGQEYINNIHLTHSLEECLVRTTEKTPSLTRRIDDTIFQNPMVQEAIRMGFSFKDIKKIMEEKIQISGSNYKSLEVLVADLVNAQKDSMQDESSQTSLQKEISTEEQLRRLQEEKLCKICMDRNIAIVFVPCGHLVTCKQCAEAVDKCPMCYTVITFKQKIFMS

[2] = target: T1, E3 ubiquitin-protein ligase XIAP; experiment: Dissociation constant for XIAP BIR3 protein in FP-based binding assay
[3] = target: T1, E3 ubiquitin-protein ligase XIAP; experiment: Compound was tested for inhibitory activity towards XIAP BIR3 protein
Jurkat [4] = experiment: Percent of Jurkat-XIAP cells killed after 72 hr of 10 uM of compound administration; conditions: human
Jurkat [5] = experiment: Percent of Jurkat-Vec cells killed after 72 hr of 2.5 uM of compound administration; assay type: cell-based; conditions: human
Summary of the method: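 Jurkat T cells stably carrying empty vector, kept in RPMI 1640 with 10% fetal calf serum and 1 µg/mL puromycin at 37 °C, 5% CO2. Cell growth assay at 5000 cells/well in 10% FBS medium, drug added in triplicate for 72 h. WST-1 then added for 1-3 h at 37 °C. Absorbance read at 450 nm, corrected at 650 nm, and compared with vehicle-control wells.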

Jurkat [6] = experiment: Percent of Jurkat-XIAP cells killed after 72 hr of 2.5 uM of compound administration; conditions: human
LNCaP [7] = experiment: Inhibitory concentration of compound against growth of LNCaP cells in vitro; assay type: functional, cell-based; conditions: Homo sapiens
Summary of the method: (§1)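 WST-1 growth assay: 5000 cells/well in medium with 10% FBS, serial compound concentrations in triplicate for 4–5 days (five days per legend); WST-1 added 1–3 h at 37 °C, absorbance 450 nm corrected at 650 nm. Growth as % of vehicle-control absorbance; IC50 by sigmoid curve fit; experiment repeated three times.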

PrEC [8] = experiment: Inhibitory concentration of compound against growth of PrEC cells in vitro; assay type: functional, cell-based; conditions: Homo sapiens; summary of the method: as §1
LNCaP [9] = experiment: Compound was tested for inhibition of LnCap prostate cancer cells; assay type: functional, cell-based; conditions: Homo sapiens; summary of the method: as §1
WI-38 = experiment: Inhibitory concentration of compound against growth of WI-38 cells in vitro; assay type: functional, cell-based; conditions: Homo sapiens; summary of the method: as §1
PC-3 [10] = experiment: Inhibitory concentration of compound against growth of PC-3 cells in vitro; assay type: functional, cell-based; conditions: Homo sapiens; summary of the method: as §1
Jurkat [11] = experiment: Inhibitory concentration of compound against Jurkat-Vec cells; assay type: functional, cell-based; conditions: Homo sapiens
Summary of the method: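 Stably vector-transfected Jurkat T cells kept in RPMI 1640 with 10% fetal calf serum and 1 µg/mL puromycin; growth read by WST-1 as for prostate lines: 5000 cells/well, triplicate concentrations, 4–5 days, absorbance 450/650 nm versus vehicle control, IC50 from sigmoid fit.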

PC-3 [12] = experiment: Compound was tested for inhibition of PC-3 prostate cancer cells; assay type: functional, cell-based; conditions: Homo sapiens; summary of the method: as §1
PC-3 [13] = experiment: Induction of apoptosis by embelin in PC-3 prostate cancer cells at a concentration of 25 uM for 48 h; assay type: functional, Homo sapiens
Summary of the method: (§2)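 PC-3 cells, 1 × 10^6 per well, treated in triplicate with compound for 48 h, trypsinized, PBS-washed, stained with Annexin V-FITC plus propidium iodide; flow cytometry, reported as % Annexin V-FITC-positive apoptotic cells; three separate experiments.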

PC-3 [14] = experiment: Percent of PC-3 cells underwent apoptosis after incubation with 25 uM of compound for 48 hr; assay type: functional, Homo sapiens; summary of the method: as §2
PC-3 [15] = experiment: Percent of PC-3 cells stained for activated caspase-9 after incubation with 40 uM of compound for 42h; assay type: functional, Homo sapiens
Summary of the method: (§3)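 PC-3 cells seeded 1 × 10^6 per well, exposed to compound or DMSO vehicle for 42 h; parallel control had pan-caspase inhibitor Z-VAD-FMK added 5 min before compound. Cells in complete medium labeled with Red-LEHD-FMK 0.5 h at 37 °C, 5% CO2, washed; active caspase-9 scored by flow cytometry in PI channel as % positive cells.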

PrEC [16] = experiment: Selectivity in normal human prostate epithelial cells (PrEC); assay type: functional, cell-based; summary of the method: as §1
PC-3 [17] = experiment: Activation of caspase-9 by embelin in PC-3 prostate cancer cells at a concentration of 20 uM; assay type: functional, Homo sapiens; summary of the method: as §3
PC-3 [18] = experiment: Percent of PC-3 cells stained for activated caspase-9 after incubation with 20 uM of compound for 42h; assay type: functional, Homo sapiens; summary of the method: as §3
PC-3 [19] = experiment: Activation of caspase-9 by embelin in PC-3 prostate cancer cells at a concentration of 40 uM; assay type: functional, Homo sapiens; summary of the method: as §3
PC-3 [20] = experiment: Percent of PC-3 cells underwent apoptosis after incubation with 50 uM of compound for 48 hr; assay type: functional, Homo sapiens; summary of the method: as §2
Jurkat [21] = experiment: Induction of apoptosis by etoposide in Jurkat vec cells at a dose of 2.5 uM for 72 h; assay type: functional, Homo sapiens
Summary of the method: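 Stably vector-transfected Jurkat cells exposed to etoposide 2.5 µM for 72 h in the cell growth assay; reported as % of cells killed.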

WI-38 5000 = experiment: Selectivity in normal human fibroblast cell line, WI-38 cells; assay type: functional, cell-based; summary of the method: as §1
PC-3 [22] = experiment: Induction of apoptosis by embelin in PC-3 prostate cancer cells at a concentration of 50 uM for 48 h; assay type: functional, Homo sapiens; summary of the method: as §2

In the case of `C[C@H](N)C(=O)N[C@@H](CCCNC(=N)N)C(=O)N1CCC[C@H]1C(=O)N[C@@H](Cc1ccccc1)C(=O)N[C@@H](C)C(=O)N[C@@H](CCC(N)=O)C(=O)N[C@@H](CCCCN)C(=O)O` (H-ARPFAQK-OH), the Kd [1] is reported as 0.02 µM and the Kd [2] is reported as 0.038 µM.
For `C[C@H](N)C(=O)N[C@@H](CCCNC(=N)N)C(=O)N1CCC[C@H]1C(=O)N[C@@H](Cc1ccccc1)C(=O)N[C@@H](C)C(=O)N[C@@H](CCC(N)=O)C(=O)N[C@@H](CCCCNC(=O)c1c(C(=O)ON2C(=O)CCC2=O)cccc1-c1c2ccc(=O)cc-2oc2cc(O)ccc12)C(=O)O` (H-ARPFAQK(X1)-OH), the IC50 [3] was 0.57 µM.
Work on `COc1cc([C@@H]2c3cc4c(cc3[C@@H](O[C@@H]3O[C@@H]5CO[C@@H](C)O[C@H]5[C@H](O)[C@H]3O)[C@H]3COC(=O)[C@H]23)OCO4)cc(OC)c1O` [ETOPOSIDE] yielded a Death (Jurkat [4]) of 85%, a Death (Jurkat [5]) of 94.3% and a Death (Jurkat [6]) of 59%.
Work on `CCCCCCCCCCCC1=C(O)C(=O)C=C(O)C1=O` [EMBELIN] yielded an IC50 (LNCaP [7]) of 5.7 µM, an IC50 (PrEC [8]) of 20.1 µM and an IC50 (LNCaP [9]) of 5.7 µM. It also gave an IC50 (WI-38) of 19.3 µM, an IC50 (PC-3 [10]) of 3.7 µM and an IC50 (Jurkat [11]) of 20 µM. The IC50 (PC-3 [12]) was 3.7 µM, the Induction (PC-3 [13]) was 30% and the Apoptosis (PC-3 [14]) was 30%. For the same molecule, the Staining (PC-3 [15]) was 62.1%, the IC50 (PrEC [16]) was 20.1 µM and the Induction (PC-3 [17]) was 33%. For the same molecule, the Staining (PC-3 [18]) was 33%, the Induction (PC-3 [19]) was 62.1% and the Apoptosis (PC-3 [20]) was 75%. For the same molecule, the Induction (Jurkat [21]) was 94.3% and 59%, the IC50 [3] was 4.1 µM and the IC50 (WI-38 5000) was 19.3 µM. For the same molecule, the Induction (PC-3 [22]) was 75%.
